{
  "source": "PubChem BioAssay",
  "note": "Unmarked numbers belong to inactive results. Activity calls are given as the source filed them.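 How the source made its calls, unless noted: active means viability at or under a set limit in both replicates, limit being median viability minus 3 SD (cut at about 48% in these data, passing the limit was not always enough); inconclusive means at or under the limit in just one replicate; inactive means at or above the limit in both replicates.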",
  "data": [
    {"assay": "HUVEC growth inhibition – cell-based, human, primary screen (AID 575;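 active means viability at or below 30% in both replicate assays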;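 further: 100% = median of untreated cell wells with 0.1% DMSO on each plate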)", "conditions": "HUVEC proliferation, CellTiter-Glo luminescence, 72 h; at 10 µM; hits give low values", "how_it_was_run": "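Test system: primary human umbilical vein endothelial cells; medium: endothelial basal medium with 2% FBS plus growth supplements; dosing: 10 µM compound only; times: 72 h treatment at 37 °C; signal: CTG luminescence; read-out: % viability relative to median vehicle-well signal on each plate; control set: vehicle and MePR control wells; plate: 384-well, collagen-coated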", "units": {"viability": "%"}, "values": [
      {"smiles": "Cc1cccc2c(=O)oc(-c3ccc4c(c3)C(=O)N(CC3CCCO3)C4=O)nc12", "note": "(stereo not given)", "viability": 101},
      {"smiles": "CC(=O)NC(C)C(=O)OCc1ccc(Cl)cc1Cl", "note": "(stereo not given)", "viability": 99.5},
      {"smiles": "CC1CCCC(C)N1C(=O)CSc1nnc(-c2cccs2)o1", "note": "(stereo not given)", "viability": 106},
      {"smiles": "CC(C)N(C(=O)N1CCC(c2nc(-c3ccncc3)no2)CC1)C(C)C", "viability": 105},
      {"smiles": "COc1ccccc1NC(=O)N(Cc1ccco1)Cc1cc2cccc(C)c2[nH]c1=O", "viability": 70.9},
      {"smiles": "NC(CO)C(=O)NNCc1ccc(O)c(O)c1O", "note": "(stereo not given)", "viability": 82.9},
      {"smiles": "Cc1csc(NC(=O)Nc2cccc(Cl)c2)n1", "viability": 75},
      {"smiles": "CCCCOc1ccccc1C1C(C(N)=O)=C(C)Nc2nnnn21", "note": "(stereo not given)", "viability": 98.3},
      {"smiles": "CC(C)Oc1cc2oc(=O)c3c(c2cc1Cl)CCC3", "viability": 99},
      {"smiles": "Cc1cccc(C)c1OCC(=O)Nc1cccc(NC(=O)c2ccco2)c1", "viability": 71.2},
      {"smiles": "CCOC(=O)c1cnc2c(OC)cccc2c1N1CCN(c2ccc(OC)cc2)CC1", "viability": 66.1},
      {"smiles": "CC(C)CCNC(=O)C(C)N(Cc1ccc(F)cc1)C(=O)c1ccc(CN2CCCCC2)o1", "note": "(stereo not given)", "viability": 108},
      {"smiles": "CCn1nc(C(=O)O)c(=O)c2cc3c(cc21)OCO3", "viability": 86.7},
      {"smiles": "CC(=O)O[C@H]1C[C@@H]2CC[C@@H]3[C@H](CC[C@@]4(C)[C@H]3C[C@H]([N+]3(C)CCCCC3)[C@@H]4OC(C)=O)[C@@]2(C)C[C@@H]1[N+]1(C)CCCCC1", "viability": 88.4},
      {"smiles": "COc1ccc(S(=O)(=O)Nc2cccc(C)n2)c2ccccc12", "viability": 109},
      {"smiles": "COC(=O)[C@H](C)NC(=O)Nc1cccc(C(F)(F)F)c1", "viability": 97.2},
      {"smiles": "Cc1cc2c(c(=O)n1C)C(Cc1ccccc1)C(C#N)=C(N)O2", "note": "(stereo not given)", "viability": 109},
      {"smiles": "Cn1c(-c2ccc(F)cc2)cnc1SCC(=O)Nc1ccccc1N1CCOCC1", "viability": 103},
      {"smiles": "CCCNC(=O)NC1C(NC(=O)NCCC)N(C)C(=O)N1C", "note": "(stereo not given)", "viability": 104},
      {"smiles": "C=CCN(CC=C)C(=O)Nc1cc(Cl)ccc1OC", "viability": 95.3},
      {"smiles": "COc1cccc(NC(=O)C2CCCN2C(=O)Nc2cccc(F)c2)c1", "note": "(stereo not given)", "viability": 103},
      {"smiles": "Nc1nc(-c2ccc(Br)s2)c(Br)s1", "viability": 61.3},
      {"smiles": "COc1ccc(CCNC(=O)CCN2C(=O)C3CC=CCC3C2=O)cc1OC", "note": "(stereo not given)", "viability": 91.9},
      {"smiles": "CC[C@H](C)C(=O)O[C@H]1C[C@@H](C)C=C2C=C[C@H](C)[C@H](CC[C@@H]3C[C@@H](O)CC(=O)O3)[C@H]21", "viability": 50.6},
      {"smiles": "COc1cccc(-c2cc(C(=O)Nc3c(C)nn(Cc4ccccc4)c3C)no2)c1", "viability": 82.6},
      {"smiles": "CCn1c(SCC(=O)NC)nnc1C(C)C", "viability": 123},
      {"smiles": "Cn1c(=O)c2c(nc(NCCCO)n2Cc2cccc(Br)c2)n(C)c1=O", "viability": 104},
      {"smiles": "COc1cc(NC(=O)CSCc2cnn(-c3ccccc3)c2-n2cccc2)cc(OC)c1", "viability": 67.9},
      {"smiles": "COc1ccc(-n2ncc3c(NCc4ccc5c(c4)OCO5)ncnc32)cc1", "viability": 49.8},
      {"smiles": "CCN(CC(=O)Nc1ccc2c(c1)CCC2)Cc1nc2ccccc2c(=O)[nH]1", "viability": 81.8},
      {"smiles": "COc1ccccc1OCCOCCn1cnc2ccccc2c1=O", "viability": 93.8},
      {"smiles": "Cc1cn2c(-c3ccncc3)nnc2s1", "viability": 87.4},
      {"smiles": "c1ccc2c(SCc3cn4cccnc4n3)ncnc2c1", "viability": 99.9},
      {"smiles": "Cc1cnc(NC(=O)CSc2nnc(-c3ccccc3)n2Cc2ccccc2)s1", "viability": 82.5},
      {"smiles": "C=CCN1C(=O)CS/C1=C(\\C#N)S(=O)(=O)c1ccc(C)cc1", "viability": 96.2},
      {"smiles": "Cc1cc(C)n2nc(SCC(=O)N(C)Cc3ccccc3)nc2n1", "viability": 107},
      {"smiles": "COc1ccc2nc(S(=O)Cc3ncc(C)c(OC)c3C)[nH]c2c1", "note": "(stereo not given)", "viability": 71.1},
      {"smiles": "O=C(O)c1cccc(COCC(F)(F)C(F)F)c1", "viability": 88.2},
      {"smiles": "Cc1ccc(S(=O)(=O)N2CCN(C(=O)N3CCOCC3)C2C)cc1", "note": "(stereo not given)", "viability": 103},
      {"smiles": "CCOc1ccc(NC(=O)CC2NCCNC2=O)cc1", "note": "(stereo not given)", "viability": 108}
    ]},
    {"assay": "growth inhibitors of H69AR lung tumor, primary screen, human, duplicate replicates (AID 580);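 further: 100% = mean luminescence of untreated wells and 0% = no signal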", "conditions": "H69AR lung tumor cells viability, ATP luminescence, 72 h; at 10 µM; hits give low values", "values": [
      {"smiles": "Cc1cccc2c(=O)oc(-c3ccc4c(c3)C(=O)N(CC3CCCO3)C4=O)nc12", "note": "(stereo not given)", "viability": "98.7%"},
      {"smiles": "CC(=O)NC(C)C(=O)OCc1ccc(Cl)cc1Cl", "note": "(stereo not given)", "viability": "103%"},
      {"smiles": "CC1CCCC(C)N1C(=O)CSc1nnc(-c2cccs2)o1", "note": "(stereo not given)", "viability": "95.1%"},
      {"smiles": "CC(C)N(C(=O)N1CCC(c2nc(-c3ccncc3)no2)CC1)C(C)C", "viability": "102%"},
      {"smiles": "COc1ccccc1NC(=O)N(Cc1ccco1)Cc1cc2cccc(C)c2[nH]c1=O", "viability": "75.8%"},
      {"smiles": "NC(CO)C(=O)NNCc1ccc(O)c(O)c1O", "note": "(stereo not given)", "viability": "98.7%"},
      {"smiles": "Cc1csc(NC(=O)Nc2cccc(Cl)c2)n1", "viability": "98.6%"},
      {"smiles": "CCCCOc1ccccc1C1C(C(N)=O)=C(C)Nc2nnnn21", "note": "(stereo not given)", "viability": "93.3%"},
      {"smiles": "CC(C)Oc1cc2oc(=O)c3c(c2cc1Cl)CCC3", "viability": "98.2%"},
      {"smiles": "Cc1cccc(C)c1OCC(=O)Nc1cccc(NC(=O)c2ccco2)c1", "viability": "84.6%"},
      {"smiles": "CCOC(=O)c1cnc2c(OC)cccc2c1N1CCN(c2ccc(OC)cc2)CC1", "viability": "79.6%"},
      {"smiles": "CC(C)CCNC(=O)C(C)N(Cc1ccc(F)cc1)C(=O)c1ccc(CN2CCCCC2)o1", "note": "(stereo not given)", "viability": "95.4%"},
      {"smiles": "CCn1nc(C(=O)O)c(=O)c2cc3c(cc21)OCO3", "viability": "106%"},
      {"smiles": "CC(=O)O[C@H]1C[C@@H]2CC[C@@H]3[C@H](CC[C@@]4(C)[C@H]3C[C@H]([N+]3(C)CCCCC3)[C@@H]4OC(C)=O)[C@@]2(C)C[C@@H]1[N+]1(C)CCCCC1", "viability": "94.5%"},
      {"smiles": "COc1ccc(S(=O)(=O)Nc2cccc(C)n2)c2ccccc12", "viability": "100%"},
      {"smiles": "COC(=O)[C@H](C)NC(=O)Nc1cccc(C(F)(F)F)c1", "viability": "89.9%"},
      {"smiles": "Cc1cc2c(c(=O)n1C)C(Cc1ccccc1)C(C#N)=C(N)O2", "note": "(stereo not given)", "viability": "95.1%"},
      {"smiles": "Cn1c(-c2ccc(F)cc2)cnc1SCC(=O)Nc1ccccc1N1CCOCC1", "viability": "102%"},
      {"smiles": "CCCNC(=O)NC1C(NC(=O)NCCC)N(C)C(=O)N1C", "note": "(stereo not given)", "viability": "105%"},
      {"smiles": "C=CCN(CC=C)C(=O)Nc1cc(Cl)ccc1OC", "viability": "96.9%"},
      {"smiles": "COc1cccc(NC(=O)C2CCCN2C(=O)Nc2cccc(F)c2)c1", "note": "(stereo not given)", "viability": "103%"},
      {"smiles": "Nc1nc(-c2ccc(Br)s2)c(Br)s1", "viability": "94.3%"},
      {"smiles": "COc1ccc(CCNC(=O)CCN2C(=O)C3CC=CCC3C2=O)cc1OC", "note": "(stereo not given)", "viability": "105%"},
      {"smiles": "CC[C@H](C)C(=O)O[C@H]1C[C@@H](C)C=C2C=C[C@H](C)[C@H](CC[C@@H]3C[C@@H](O)CC(=O)O3)[C@H]21", "viability": "72.2%"},
      {"smiles": "COc1cccc(-c2cc(C(=O)Nc3c(C)nn(Cc4ccccc4)c3C)no2)c1", "viability": "98.2%"},
      {"smiles": "CCn1c(SCC(=O)NC)nnc1C(C)C", "viability": "94.8%"},
      {"smiles": "Cn1c(=O)c2c(nc(NCCCO)n2Cc2cccc(Br)c2)n(C)c1=O", "viability": "85.7%"},
      {"smiles": "COc1cc(NC(=O)CSCc2cnn(-c3ccccc3)c2-n2cccc2)cc(OC)c1", "viability": "80.6%"},
      {"smiles": "COc1ccc(-n2ncc3c(NCc4ccc5c(c4)OCO5)ncnc32)cc1", "viability": "6.44% (active)"},
      {"smiles": "CCN(CC(=O)Nc1ccc2c(c1)CCC2)Cc1nc2ccccc2c(=O)[nH]1", "viability": "71.5%"},
      {"smiles": "COc1ccccc1OCCOCCn1cnc2ccccc2c1=O", "viability": "87.7%"},
      {"smiles": "Cc1cn2c(-c3ccncc3)nnc2s1", "viability": "99.8%"},
      {"smiles": "c1ccc2c(SCc3cn4cccnc4n3)ncnc2c1", "viability": "88.4%"},
      {"smiles": "Cc1cnc(NC(=O)CSc2nnc(-c3ccccc3)n2Cc2ccccc2)s1", "viability": "90.2%"},
      {"smiles": "C=CCN1C(=O)CS/C1=C(\\C#N)S(=O)(=O)c1ccc(C)cc1", "viability": "85.5%"},
      {"smiles": "Cc1cc(C)n2nc(SCC(=O)N(C)Cc3ccccc3)nc2n1", "viability": "81.7%"},
      {"smiles": "COc1ccc2nc(S(=O)Cc3ncc(C)c(OC)c3C)[nH]c2c1", "note": "(stereo not given)", "viability": "80.8%"},
      {"smiles": "O=C(O)c1cccc(COCC(F)(F)C(F)F)c1", "viability": "102%"},
      {"smiles": "Cc1ccc(S(=O)(=O)N2CCN(C(=O)N3CCOCC3)C2C)cc1", "note": "(stereo not given)", "viability": "99%"},
      {"smiles": "CCOc1ccc(NC(=O)CC2NCCNC2=O)cc1", "note": "(stereo not given)", "viability": "95.3%"}
    ]}
  ]
}
